The values below come from ChEMBL document CHEMBL3751849, “Design, Synthesis, and Biological Characterization of Novel Mitochondria Targeted Dichloroacetate-Loaded Compounds with Antileukemic Activity” (J Med Chem, 2016).

By IC50 is commonly meant the concentration that inhibits the measured activity by half. High values mean a need for much substance, low ones inhibition by little substance.

Data set [1] in a line: Cytotoxicity against human HL60 cells at 3 to 300 uM after 48 hrs by MTT assay. Particulars: hl-60, 48 h. The format is cell-based. The procedure, abridged:
(§1)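 Cells seeded at 1 × 10^6 cells/mL. JVM-2, MAVER and HL-60 were grown in RPMI-1640; MEC-1 and MEC-2 were grown in IMDM. Primary cells were grown in RPMI-1640. All media carried 10% FBS, L-glutamine and penicillin/streptomycin. Test agents were added at 3–300 μM, and DCA at 1–30 mM.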
A general note: Tetrazolium dyes change colour on reduction, which living cells bring about.

The nature of data set [2]: Cytotoxicity against human MEC2 cells at 3 to 300 uM after 48 hrs by MTT assay. The class given is cell-based. The settings on record: mec2, 48 h. The procedure, abridged: as §1
Data set [3] in a line: Cytotoxicity against human JVM2 cells at 3 to 300 uM after 48 hrs by MTT assay. The class given is cell-based. The settings on record: jvm-2, 48 h. In outline: as §1
Data set [4] can be described thus: Cytotoxicity against human Maver1 cells at 3 to 300 uM uM after 48 hrs by MTT assay. The class given is cell-based. Particulars: maver1, 48 h. In outline:
as §1

Data set [5] can be described thus: Cytotoxicity against human MEC1 cells at 3 to 300 uM after 48 hrs by MTT assay. The format is cell-based. The settings on record: mec1, 48 h. In outline:
as §1

Data set [6] can be described thus: Cell cycle arrest in human JVM2 cells assessed as accumulation at S phase at 300 uM after 48 hrs by BrdU/PI-staining based FACS analysis (reference value: 40%). The format is functional. Particulars: JVM-2. For orientation: Flow cytometry measures light scatter and fluorescence of single cells or particles in a stream.
The test system of data set [7] is Plasma. Description: Metabolic stability in BALB/c mouse plasma assessed as compound remaining at 57 mg/kg, sc after >5 hrs by HPLC-MS analysis. The class given is ADME, organism-based. The settings on record: in vivo. In outline:
(§2)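 Female BALB/c mice, 8 weeks old (n = 12), received one sc dose of 57 mg/kg in 200 μL PBS/25% DMSO. Tail-vein blood was drawn at 1, 2.5, 4, 5.5, 7, 16 and 24 h, and plasma was stored at −80 °C. Plasma (100 μL) was diluted in 300 μL acetonitrile/water/TFA and filtered. It was then analysed by nano-HPLC-MS on a C-18 column, using a 15-min water-to-acetonitrile gradient with 0.1% formic acid.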

The subject of the next data set is Maver1. The data set can be described thus: (§3) Cytotoxicity against human Maver1 cells after 48 hrs by MTT assay. The class given is functional, cell-based. The procedure, abridged: as §1
A short description of data set [8]: as §3. The settings on record: Maver1, 48 h. The format is functional, cell-based. In outline:
as §1

In data set [9] the test system is Leukemia cell. The data set can be described thus: Reduction in maximal oxygen consumption rate of mitochondria in human leukemia cells pretreated at 300 uM for 3 hrs followed by FCCP addition by seahorse analyzer. The format is functional. The procedure, abridged:
(§4)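 Leukemic cells were treated for 3 h at 300 μM, then plated at 3 × 10^5 cells/well on poly-L-lysine. They were held 1 h at 37 °C without CO2 and run on an XFe96 Mito stress test. Additions were made sequentially: oligomycin 1.0 μM, FCCP 1.0 μM, then antimycin A plus rotenone at 1.0 μM each. OCR was expressed as pmol O2/min and normalized to cell number. Coupling efficiency and spare capacity were calculated after subtracting non-mitochondrial OCR. Data are from six independent experiments.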

The nature of data set [10]: Induction of apoptosis in human primary B-CLL cells assessed as late apoptotic cells at 300 uM after 48 hrs by annexin V-FITC/PI-staining based FACS analysis (reference value: 8.5%). The class given is functional.
For another data set, the system named is MEC2. The data set can be described thus: (§5) Cytotoxicity against human MEC2 cells after 48 hrs by MTT assay. The format is functional, cell-based. The procedure, abridged:
as §1

Data set [11] can be described thus: as §5. The format is functional, cell-based. The settings on record: MEC2, 48 h. In outline: as §1
Data set [12] is described as follows: Induction of apoptosis in human primary B-CLL cells assessed as early apoptotic cells at 300 uM after 48 hrs by annexin V-FITC/PI-staining based FACS analysis (reference value: 10.7%). The format is functional.
Data set [13] has as its system JVM-2. The data set can be described thus: (§6) Cytotoxicity against human JVM2 cells after 48 hrs by MTT assay. The class given is functional, cell-based. In outline: as §1
The nature of data set [14]: as §6. The class given is functional, cell-based. Particulars: JVM-2, 48 h. The procedure, abridged:
as §1

The test system of data set [15] is Leukemia cell. The data set can be described thus: Reduction in mitochondrial spare respiratory capacity in human leukemia cells pretreated at 300 uM for 3 hrs followed by antimycin A/rotenone addition by seahorse analyzer. The class given is functional, cell-based. The procedure, abridged:
as §4

The nature of data set [16]: Upregulation of p21 mRNA expression in human primary B-CLL cells at 300 uM after 24 to 48 hrs by qRT-PCR analysis. The format is functional, cell-based. For orientation: Real-time PCR tracks product formation cycle by cycle.
The next data set has as its system MEC1. Description: (§7) Cytotoxicity against human MEC1 cells after 48 hrs by MTT assay. The class given is functional, cell-based. The procedure, abridged: as §1
Data set [17] in a line: as §7. The class given is functional, cell-based. The settings on record: MEC1, 48 h. In outline: as §1
Data set [18] deals with JVM-2. The data set can be described thus: Induction of apoptosis in human JVM2 cells assessed as late apoptotic cells at 300 uM after 48 hrs by annexin V-FITC/PI-staining based FACS analysis (reference value: 11%). The class given is functional.
Data set [19] concerns Leukemia cell. Description: Reduction in mitochondrial coupling efficiency in human leukemia cells pretreated at 300 uM for 3 hrs followed by antimycin A/rotenone addition by seahorse analyzer. The format is functional, cell-based. In outline:
as §4

The next data set has as its system PBMC. The data set can be described thus: Cytotoxicity against human PBMC cells after 48 hrs by MTT assay. The format is cell-based. The procedure, abridged: as §1
The subject of a further data set is HL-60. Description: (§8) Cytotoxicity against human HL60 cells after 48 hrs by MTT assay. The class given is functional, cell-based. In outline:
as §1

Data set [20] is described as follows: as §8. The class given is functional, cell-based. The settings on record: HL-60, 48 h. The procedure, abridged:
as §1

Data set [21] has as its system JVM-2. Description: Induction of apoptosis in human JVM2 cells assessed as early apoptotic cells at 300 uM after 48 hrs by annexin V-FITC/PI-staining based FACS analysis (reference value: 1.6%). The format is functional.
Data set [22] has as its system Plasma. Description: Retention time in BALB/c mouse plasma at 57 mg/kg, sc after 4 hrs by HPLC-MS analysis. The format is ADME, organism-based. The settings on record: in vivo. In outline: as §2
Data set [23] has as its system Plasma. The data set can be described thus: Drug metabolism in BALB/c mouse plasma at 57 mg/kg, sc after >5 hrs by HPLC-MS analysis. The class given is ADME, organism-based. Particulars: in vivo. The procedure, abridged:
as §2

For another data set, the system named is B-CLL. Description: Induction of p21 protein level in human primary B-CLL cells at 300 uM after 24 to 48 hrs by Western blot analysis. The format is functional, cell-based. In outline:
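Primary B-CLL patient cells treated 24 or 48 h, lysed and analysed by Western blot using anti-p21 (C-19) antibody to detect p21 protein induction.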

Data set [24] relates to Leukemia cell. The data set can be described thus: Reduction in basal oxygen consumption rate of mitochondria in human leukemia cells at 300 uM after 3 hrs by seahorse analyzer. The format is functional. The procedure, abridged:
as §4

Data set [25] can be described thus: Cytotoxicity against human JVM2 cells at 30 uM after 48 hrs by MTT assay. The class given is cell-based. Particulars: jvm-2, 48 h. The procedure, abridged:
as §1

Data set [26] in a line: Cytotoxicity against human Maver1 cells at 30 uM after 48 hrs by MTT assay. The format is cell-based. Particulars: maver1, 48 h. In outline:
as §1

Data set [27] is described as follows: Cytotoxicity against human MEC2 cells at 30 uM after 48 hrs by MTT assay. Particulars: mec2, 48 h. The class given is cell-based. In outline: as §1
Data set [28] is described as follows: Cytotoxicity against human HL60 cells at 30 uM after 48 hrs by MTT assay. Particulars: hl-60, 48 h. The format is cell-based. In outline: as §1
The nature of data set [29]: Cytotoxicity against human MEC1 cells at 30 uM after 48 hrs by MTT assay. Particulars: mec1, 48 h. The class given is cell-based. The procedure, abridged:
as §1

Data set [30] in a line: Induction of apoptosis in human primary B-CLL cells assessed as early apoptotic cells at 30 mM after 48 hrs by annexin V-FITC/PI-staining based FACS analysis (reference value: 10.7%). The class given is functional.
The test system of data set [31] is JVM-2. Description: Induction of apoptosis in human JVM2 cells assessed as early apoptotic cells at 10 mM after 48 hrs by annexin V-FITC/PI-staining based FACS analysis (reference value: 1.6%). The class given is functional. The procedure, abridged:
(§9)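 JVM-2 cells seeded at 1 × 10^6 cells/mL in RPMI-1640 with 10% FBS and treated 48 h. Annexin V-FITC/PI staining read by flow cytometry, giving percentage of apoptotic leukemic cells. Mean ± SD of at least three independent experiments; p < 0.05 versus untreated cultures.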

Data set [32] is described as follows: Cell cycle arrest in human JVM2 cells assessed as accumulation at S phase at 30 mM after 48 hrs by BrdU/PI-staining based FACS analysis (reference value: 40%). Particulars: JVM-2. The format is functional.
Data set [33] relates to JVM-2. Description: Induction of apoptosis in human JVM2 cells assessed as late apoptotic cells at 10 mM after 48 hrs by annexin V-FITC/PI-staining based FACS analysis (reference value: 11%). The class given is functional. The procedure, abridged:
as §9

A short description of data set [34]: Induction of apoptosis in human primary B-CLL cells assessed as late apoptotic cells at 30 mM after 48 hrs by annexin V-FITC/PI-staining based FACS analysis (reference value: 8.5%). The format is functional.

Active and inactive are the calls of the source. The calls are words filed in the database; no cut-off is given here.

Consider `CC(C)(C)OC(=O)NCC[N+](C)(CCNC(=O)OC(C)(C)C)CCNC(=O)OC(C)(C)C.[I-]`, for which the Activity entry in data set [1], in [2], in [3], in data set [4] and in data set [5] was “Non-toxic” each time.
Take `O=C(NCCN(CCNC(=O)C(Cl)Cl)CCNC(=O)C(Cl)Cl)C(Cl)Cl`: the Activity in [6] is 22%; in the data set on Maver1, “Dose-dependent effect”; in data set [10] it was 42.8%; in the data set on MEC2, “Dose-dependent effect”; in [12], 14.4%; in the data set on JVM-2 [13], “Dose-dependent effect”. The Activity result was “Dose-dependent effect” with MEC1, 25.5% in the data set on JVM-2 [18], “Dose-dependent effect” in the data set on HL-60 and 1.1% in the data set with JVM-2 [21]. The Stability entry in the data set on Plasma [7] was “Stable”. The IC50 in data set [8] was determined as 0.55 mM; in [11], 0.37 mM; in data set [14], 0.41 mM; in data set [17] it was 0.4 mM; in the data set on PBMC it was 1.26 mM; in [20], 0.34 mM. In addition, the outcome (with Leukemia cell [9]; in the data set with Leukemia cell [15]; in data set [16]; with Leukemia cell [19]; in the data set on B-CLL; in the data set with Leukemia cell [24]) was Active. In the data set with Plasma [22], this compound displayed a Retention_time of 0.455 min. In addition, the Drug metabolism entry in the data set on Plasma [23] is “metabolite_notdetected”.
In the case of `CC(C)(C)OC(=O)NCCN(CCNC(=O)OC(C)(C)C)CCNC(=O)OC(C)(C)C`, the Activity was 41% in [6]; 10.9% with JVM-2 [18]; “Non-toxic” in data set [1]; “Non-toxic” in [2]; “Non-toxic” in data set [3]; 1.3% with JVM-2 [21]. For the same compound, the Activity result in [4] and in data set [5] was “Non-toxic” throughout.
Take `CC(=O)OCC(COC(C)=O)(COC(C)=O)NC(=O)CCCCC[P+](c1ccccc1)(c1ccccc1)c1ccccc1.[Br-]`: the Activity entry in data set [25], in [26], in [27], in data set [28] and in data set [29] was “Toxic” in each case.
As to `C[N+](CCNC(=O)C(Cl)Cl)(CCNC(=O)C(Cl)Cl)CCNC(=O)C(Cl)Cl`, in the data set with Leukemia cell [24], the outcome was inactive.
In the case of `O=C(O)C(Cl)Cl` [DICHLOROACETIC ACID], the Activity in [30] worked out at 20.7%; in the data set on JVM-2 [31] it was 2.8%; in data set [32], 15%; in the data set on JVM-2 [33], 26.8%; in data set [34], 45.4%. In addition, the half-inhibitory concentration (IC50) in [8] was determined as 11.8 mM; in data set [11] it was 12.2 mM; in [14], 11.5 mM; in [17] it was 8.29 mM; in [20], 13.9 mM. Moreover, the result (in [16]; in the data set on B-CLL) was Active.
